From ChEMBL document CHEMBL4033620, “Design, synthesis and biological evaluation of quinoline derivatives as HDAC class I inhibitors” (Eur J Med Chem, 2017)

Legend:
[1] = target: Histone deacetylase (HDAC1 and HDAC2) (Homo sapiens, UniProt Q13547+Q92769); test: Inhibition of HDAC1/2 in human HeLa cell nuclear extract using COLOR DE LYS as substrate pretreated for 5 mins followed by substrate addition measured after 30 mins by UV-absorption method; assay type: cell-based
PC-3 [2] = test: Antiproliferative activity against human PC3 cells after 48 hrs by MTT assay; assay type: functional, cell-based; conditions: PC-3, 48 h
In short: (§1)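 Cells grown in RPMI1640 with 10% FBS at 37°C, 5% CO2. Seeded at 4000–5000 cells/well for 8 h, then exposed to a range of compound concentrations for 48 h. 0.5% MTT solution added for 4 h, formazan dissolved in DMSO, absorbance read at 570 nm. IC50 derived from inhibition ratios, given as mean ± standard deviation of two or three separate determinations.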

HeLa = test: Antiproliferative activity against human HeLa cells after 48 hrs by MTT assay; assay type: functional, cell-based; in short: as §1
K562 [3] = test: Antiproliferative activity against human K562 cells after 48 hrs by MTT assay; assay type: functional, cell-based; conditions: K562, 48 h
HEL = test: Antiproliferative activity against human HEL cells after 48 hrs by MTT assay; assay type: functional, cell-based
MOLT-4 = test: Antiproliferative activity against human MOLT4 cells after 48 hrs by MTT assay; assay type: functional, cell-based; conditions: MOLT-4, 48 h
K562 [4] = test: Induction of apoptosis in human K562 cells assessed as early apoptotic cells at 1 uM after 24 hrs by Annexin V-FITC/propidium iodide staining-based flow cytometry (reference value: 4.78%); assay type: functional
K562 [5] = test: Induction of apoptosis in human K562 cells after 24 hrs by Annexin V-FITC/propidium iodide staining-based flow cytometric method; assay type: functional, cell-based
K562 [6] = test: Induction of apoptosis in human K562 cells assessed as late apoptotic cells at 2 uM after 24 hrs by Annexin V-FITC/propidium iodide staining-based flow cytometry (reference value: 2.83%); assay type: functional
Histone deacetylase 8 = target: T1, Histone deacetylase 8 (Homo sapiens, UniProt Q9BY41); test: Inhibition of HDAC8 (unknown origin) using substrate after 30 mins by fluorometric analysis
T1 sequence (Q9BY41 whole entry): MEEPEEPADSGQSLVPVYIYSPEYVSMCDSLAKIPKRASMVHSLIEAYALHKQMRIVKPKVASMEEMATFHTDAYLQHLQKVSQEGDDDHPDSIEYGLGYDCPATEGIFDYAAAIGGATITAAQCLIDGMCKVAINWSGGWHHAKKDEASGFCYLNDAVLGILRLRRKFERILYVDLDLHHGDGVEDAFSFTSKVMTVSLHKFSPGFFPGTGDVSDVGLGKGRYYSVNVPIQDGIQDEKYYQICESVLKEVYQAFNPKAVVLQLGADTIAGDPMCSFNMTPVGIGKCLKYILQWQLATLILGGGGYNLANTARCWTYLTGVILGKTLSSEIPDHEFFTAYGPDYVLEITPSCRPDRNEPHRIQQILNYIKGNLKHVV

[7] = target: T2, Protein deacetylase HDAC6 (Homo sapiens, UniProt Q9UBN7); test: Inhibition of HDAC6 (unknown origin) using substrate after 30 mins by fluorometric analysis
T2 sequence (Q9UBN7 whole entry): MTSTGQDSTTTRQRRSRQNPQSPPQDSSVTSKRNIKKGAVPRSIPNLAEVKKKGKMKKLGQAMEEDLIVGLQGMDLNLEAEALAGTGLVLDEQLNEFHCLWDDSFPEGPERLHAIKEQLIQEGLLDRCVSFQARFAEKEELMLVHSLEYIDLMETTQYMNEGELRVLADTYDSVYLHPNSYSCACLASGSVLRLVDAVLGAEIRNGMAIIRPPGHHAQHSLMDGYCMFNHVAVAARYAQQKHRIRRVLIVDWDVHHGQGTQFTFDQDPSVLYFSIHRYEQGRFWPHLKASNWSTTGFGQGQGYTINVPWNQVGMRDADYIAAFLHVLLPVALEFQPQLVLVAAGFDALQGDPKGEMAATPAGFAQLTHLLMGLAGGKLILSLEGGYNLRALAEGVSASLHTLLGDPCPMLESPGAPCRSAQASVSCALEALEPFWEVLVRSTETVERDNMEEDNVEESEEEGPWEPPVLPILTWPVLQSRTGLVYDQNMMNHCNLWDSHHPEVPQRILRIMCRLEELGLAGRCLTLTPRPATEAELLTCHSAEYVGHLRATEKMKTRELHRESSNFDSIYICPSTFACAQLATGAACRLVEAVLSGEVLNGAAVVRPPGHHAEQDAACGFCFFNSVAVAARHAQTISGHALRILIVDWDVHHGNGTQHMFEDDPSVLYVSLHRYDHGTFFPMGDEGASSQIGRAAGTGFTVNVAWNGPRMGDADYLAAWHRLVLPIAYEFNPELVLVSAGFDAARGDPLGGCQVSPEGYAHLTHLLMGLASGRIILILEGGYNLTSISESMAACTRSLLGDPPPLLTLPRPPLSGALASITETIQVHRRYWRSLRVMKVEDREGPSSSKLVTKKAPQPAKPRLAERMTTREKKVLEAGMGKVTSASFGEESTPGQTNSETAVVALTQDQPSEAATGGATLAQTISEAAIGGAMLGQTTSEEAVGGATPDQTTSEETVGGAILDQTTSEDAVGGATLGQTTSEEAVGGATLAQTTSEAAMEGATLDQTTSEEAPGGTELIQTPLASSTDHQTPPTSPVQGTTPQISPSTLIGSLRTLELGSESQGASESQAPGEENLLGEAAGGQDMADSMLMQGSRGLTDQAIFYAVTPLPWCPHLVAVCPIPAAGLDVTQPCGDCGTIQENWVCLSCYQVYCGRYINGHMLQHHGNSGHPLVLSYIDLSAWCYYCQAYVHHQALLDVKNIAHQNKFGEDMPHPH

[8] = Inhibition of Class 1 histone deacetylase in human K562 cells using Boc-Lys (acetyl)-AMC as substrate preincubated with compound for 3 hrs followed by substrate addition measured after 3 hrs by fluorometric analysis; assay type: cell-based
K562 [9] = test: Potency index, ratio of vorinostat IC50 to compound IC50 for human K562 cells; assay type: functional
In short: (§2)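 Cells were grown in RPMI1640 with 10% FBS at 37°C and 5% CO2, seeded at 4000–5000 cells/well for 8 h, then exposed to a compound concentration series for 48 h. MTT (0.5%) was added for 4 h and formazan dissolved in DMSO. A570 was read and IC50 derived from inhibition ratios.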

[10] = Inhibition of Class 2a histone deacetylase in human K562 cells using Boc-Lys-(epsilon-trifluoromethylacetyl)-AMC as substrate preincubated with compound for 3 hrs followed by substrate addition measured after 3 hrs by fluorometric analysis; assay type: cell-based
K562 [11] = test: Induction of apoptosis in human K562 cells assessed as late apoptotic cells at 1 uM after 24 hrs by Annexin V-FITC/propidium iodide staining-based flow cytometry (reference value: 2.83%); assay type: functional
K562 [12] = test: Induction of apoptosis in human K562 cells assessed as viable cells at 2 uM after 24 hrs by Annexin V-FITC/propidium iodide staining-based flow cytometry (reference value: 92.4%); assay type: functional
K562 [13] = test: Induction of apoptosis in human K562 cells assessed as necrotic cells at 1 uM after 24 hrs by Annexin V-FITC/propidium iodide staining-based flow cytometry (reference value: 0.035%); assay type: functional
K562 [14] = test: Induction of apoptosis in human K562 cells assessed as viable cells at 1 uM after 24 hrs by Annexin V-FITC/propidium iodide staining-based flow cytometry (reference value: 92.4%); assay type: functional
PC-3 [15] = test: Potency index, ratio of vorinostat IC50 to compound IC50 for human PC3 cells; assay type: functional; in short: as §2
Histone deacetylase 1 = Histone deacetylase 1 (Homo sapiens, UniProt Q13547); test: Inhibition of HDAC1 (unknown origin) using substrate after 30 mins by fluorometric analysis
Sequence of Histone deacetylase 1 (Q13547 whole entry): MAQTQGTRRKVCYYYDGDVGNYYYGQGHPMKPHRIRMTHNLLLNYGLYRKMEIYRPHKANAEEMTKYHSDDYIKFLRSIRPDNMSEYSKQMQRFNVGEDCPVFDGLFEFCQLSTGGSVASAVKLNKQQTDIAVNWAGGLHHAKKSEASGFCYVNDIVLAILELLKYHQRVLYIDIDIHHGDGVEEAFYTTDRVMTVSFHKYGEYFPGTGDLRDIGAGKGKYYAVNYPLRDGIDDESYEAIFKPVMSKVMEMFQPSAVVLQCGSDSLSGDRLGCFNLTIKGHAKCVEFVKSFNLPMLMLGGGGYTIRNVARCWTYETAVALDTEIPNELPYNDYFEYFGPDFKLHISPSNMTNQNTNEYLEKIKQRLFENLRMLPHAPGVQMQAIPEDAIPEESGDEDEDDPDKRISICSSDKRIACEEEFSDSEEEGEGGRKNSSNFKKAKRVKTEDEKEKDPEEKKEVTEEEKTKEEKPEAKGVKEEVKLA

K562 [16] = test: Induction of apoptosis in human K562 cells assessed as necrotic cells at 2 uM after 24 hrs by Annexin V-FITC/propidium iodide staining-based flow cytometry (reference value: 0.035%); assay type: functional
K562 [17] = test: Induction of apoptosis in human K562 cells assessed as early apoptotic cells at 2 uM after 24 hrs by Annexin V-FITC/propidium iodide staining-based flow cytometry (reference value: 4.78%); assay type: functional
[18] = Homo sapiens, K562, 24 h, read-out: Activity

Which IC50 [1] does the source give for `O=C(/C=C/c1ccc(CN(Cc2ccccc2)Cc2ccc3cc(Br)ccc3n2)cc1)NO` here?
Its IC50 is greater than 1000 nM.

With `COc1ccc2nc(CNCc3ccc(/C=C/C(=O)NO)cc3)ccc2c1` as the compound, how does the IC50 [1] read?
Its IC50 is 236 nM.

And the IC50 (PC-3 [2])?
The IC50 was 3700 nM.

What about the IC50 (HeLa) of the same compound?
The IC50 was 2680 nM.

And the IC50 (K562 [3])?
The IC50 was 690 nM.

What about the IC50 (HEL) of the same compound?
The IC50 was 130 nM.

What about the IC50 (MOLT-4) of the same compound?
The IC50 was 230 nM.

Which IC50 [1] does the source give for `O=C(/C=C/c1ccc(CNCc2ccc3cc(Br)ccc3n2)cc1)NO` here?
The IC50 was 375 nM.

Which IC50 [1] does the source give for `O=C(/C=C/c1ccc(C(=O)N(Cc2ccc3ccccc3n2)c2ccccc2)cc1)NO` here?
The IC50 was greater than 1000 nM.

With `O=C(/C=C/c1ccc(CN(Cc2ccccc2)Cc2ccc3ccccc3n2)cc1)NO` as the compound, how does the IC50 [1] read?
The IC50 was greater than 1000 nM.

For `COc1cccc2ccc(CN(C(=O)c3ccc(/C=C/C(=O)NO)cc3)c3ccccc3)nc12`, which IC50 [1] is on record?
The IC50 was 724 nM.

For `O=C(/C=C/c1ccc(C(=O)N(Cc2ccc3cc(Br)ccc3n2)c2ccccc2)cc1)NO`, which IC50 [1] is on record?
Its IC50 is greater than 1000 nM.

For `O=C(/C=C/c1ccc(CNCc2ccc3cc(Cl)ccc3n2)cc1)NO`, which IC50 [1] is on record?
Its IC50 is 305 nM.

What about the IC50 (PC-3 [2]) of the same compound?
The IC50 was 4350 nM.

What about the IC50 (HeLa) of the same compound?
The IC50 was 3030 nM.

And the IC50 (K562 [3])?
The IC50 was 720 nM.

What about the IC50 (HEL) of the same compound?
Its IC50 is 220 nM.

What about the IC50 (MOLT-4) of the same compound?
The IC50 was 250 nM.

Which Activity (K562 [4]) does the source give for `O=C(/C=C/c1ccc(CNCc2ccc3ccccc3n2)cc1)NO` here?
Its Activity is 34.5%.

What about the Activity (K562 [5]) of the same compound?
Its Activity is “Dose-dependent effect”.

What about the IC50 [1] of the same compound?
Its IC50 is 138 nM.

What about the IC50 (PC-3 [2]) of the same compound?
Its IC50 is 3080 nM.

And the IC50 (HeLa)?
The IC50 was 2200 nM.

What about the Activity (K562 [6]) of the same compound?
The Activity was 2.16%.

What about the IC50 (Histone deacetylase 8) of the same compound?
Its IC50 is 442 nM.

What about the IC50 [7] of the same compound?
The IC50 was 49.5 nM.

And the IC50 [8]?
The IC50 was 108 nM.

And the “Ratio IC50” value (K562 [9])?
Its value is 3 - 5.

And the IC50 [10]?
Its IC50 is 5210 nM.

What about the Activity (K562 [11]) of the same compound?
The Activity was 1.95%.

And the IC50 (K562 [3])?
The IC50 was 510 nM.

What about the viability at 2 µM (K562 [12]; [18]) of the same compound?
Its viability at 2 µM is 39.6%.

And the Activity (K562 [13])?
The Activity was 0.121%.

What about the viability at 1 µM (K562 [14]; [18]) of the same compound?
Its viability at 1 µM is 63.4%.

And the “Ratio IC50” value (PC-3 [15])?
The value was 3 - 5.

And the IC50 (Histone deacetylase 1)?
The IC50 was 72.5 nM.

What about the IC50 (HEL) of the same compound?
The IC50 was 150 nM.

What about the Activity (K562 [16]) of the same compound?
Its Activity is 0.072%.

And the Activity (K562 [17])?
The Activity was 58.2%.

And the IC50 (MOLT-4)?
Its IC50 is 240 nM.

With `O=C(NO)c1ccc(CNCc2ccc3cccc(Cl)c3n2)cc1` as the compound, how does the IC50 [1] read?
Its IC50 is greater than 1000 nM.

With `O=C(/C=C/c1cccc(CNCc2ccc3cc(Br)ccc3n2)c1)NO` as the compound, how does the IC50 [1] read?
The IC50 was 559 nM.

Which results are given for `O=C(CCCCCCC(=O)Nc1ccccc1)NO` [VORINOSTAT]?
Activity (K562 [4]): 6.1%; Activity (K562 [5]): Dose-dependent effect; IC50 (PC-3 [2]): 13900 nM; Activity (K562 [6]): 4.04%; Activity (K562 [11]): 2.99%; Activity (K562 [12]): 88.9%; Activity (K562 [13]): 0.06%; Activity (K562 [14]): 90.8%; Activity (K562 [16]): 0.05%; Activity (K562 [17]): 6.97%

For `COc1ccc(N(Cc2ccc3cccc(Cl)c3n2)C(=O)c2ccc(/C=C/C(=O)NO)cc2)cc1`, which IC50 [1] is on record?
Its IC50 is greater than 1000 nM.

For `O=C(/C=C/c1ccc(CN(Cc2ccccc2)Cc2ccc3cc(Cl)ccc3n2)cc1)NO`, which IC50 [1] is on record?
The IC50 was greater than 1000 nM.

For `O=C(NO)c1ccc(CNCc2ccc3ccccc3n2)cc1`, which IC50 [1] is on record?
The IC50 was greater than 1000 nM.
